The text below walks through data of ChEMBL document CHEMBL3627706, “Syntheses and evaluation of substituted aromatic hydroxamates and hydroxamic acids that target Mycobacterium tuberculosis” (2015).

Values after ≈ are worked out from the molar mass of the structure shown.

As usually defined, the MIC is the smallest concentration in the dilution series that meets the test's criterion for growth inhibition.

In experiment [1] the test system is Mycobacterium tuberculosis. In words: Antimycobacterial activity against Mycobacterium tuberculosis in 7H12 medium by microplate alamar blue assay. The class given is functional. The method, boiled down:
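Microplate alamar blue assay against M. tuberculosis in 7H12 medium (7H9 plus casitone, palmitic acid, albumin and catalase). MIC is reported in µM.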

In experiment [2] the test system is Mycobacterium tuberculosis. In words: Antimycobacterial activity against Mycobacterium tuberculosis in GAS medium by microplate alamar blue assay. Type of experiment: functional. The method, boiled down:
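Microplate alamar blue assay against M. tuberculosis grown in glycerol-alanine-salts (GAS) medium. MIC is reported in µM.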
(In general: Resazurin is reduced to fluorescent resorufin, in cell work by metabolically active cells.)

Experiment [3] relates to Bacillus spizizenii. In words: Antibacterial activity against Bacillus subtilis ATCC 6633 after 21 hrs by Kirby-Bauer agar diffusion assay. The class given is functional. The method in brief:
(§1)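 Agar diffusion assay. Test solutions were made at 20 mM in DMSO and diluted 10-fold with MeOH to 2 mM. Plates were incubated at 37 °C for 21 h. Inhibition zone diameters are recorded in mm, with unclear or very unclear zones flagged.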
(Agar diffusion results depend on both activity and mobility in agar.)

The test system of another experiment is Staphylococcus aureus. In words: Antibacterial activity against Staphylococcus aureus SG511 after 21 hrs by Kirby-Bauer agar diffusion assay. Type of experiment: functional. The method in brief: as §1
Experiment [4] relates to Micrococcus luteus. In words: Antibacterial activity against Micrococcus luteus ATCC 10240 after 21 hrs by Kirby-Bauer agar diffusion assay. The class given is functional. The method, boiled down:
as §1

In experiment [5] the test system is Mycolicibacterium vaccae. In words: Antibacterial activity against Mycobacterium vaccae IMET 10670 after 44 hrs by Kirby-Bauer agar diffusion assay. The class given is functional. The method in brief: (§2)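 Test solutions for the agar diffusion assay were 20 mM in DMSO, diluted 10-fold with MeOH to 2 mM. M. vaccae plates were incubated at 37 °C for 44 h. Inhibition zones are recorded in mm, with unclear or very unclear zones flagged.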

Experiment [6] has as its system Mycolicibacterium vaccae. In words: Antibacterial activity against Mycobacterium vaccae IMET 10670 assessed as unclear inhibition zone after 44 hrs by Kirby-Bauer agar diffusion assay. Type of experiment: functional. The method, boiled down:
as §2

Experiment [7] has as its system Pseudomonas aeruginosa. In words: Antibacterial activity against wild type Pseudomonas aeruginosa K799 after 21 hrs by Kirby-Bauer agar diffusion assay. Type of experiment: functional. The method, boiled down: as §1
In experiment [8] the test system is Pseudomonas aeruginosa. Nature of the experiment: Antibacterial activity against Pseudomonas aeruginosa K799/61 after 21 hrs by Kirby-Bauer agar diffusion assay. Type of experiment: functional. The method, boiled down: as §1
Experiment [9] relates to Escherichia coli. Nature of the experiment: Antibacterial activity against Escherichia coli DC2 after 21 hrs by Kirby-Bauer agar diffusion assay. Type of experiment: functional. The method in brief: as §1
Experiment [10] deals with Pseudomonas aeruginosa. Nature of the experiment: Antibacterial activity against wild type Pseudomonas aeruginosa K799 assessed as unclear inhibition zone after 21 hrs by Kirby-Bauer agar diffusion assay. Type of experiment: functional. The method, boiled down:
as §1

The test system of experiment [11] is Pseudomonas aeruginosa. In words: Antibacterial activity against Pseudomonas aeruginosa K799/61 assessed as unclear inhibition zone after 21 hrs by Kirby-Bauer agar diffusion assay. Type of experiment: functional. The method, boiled down:
as §1

In experiment [12] the test system is Micrococcus luteus. In words: Antibacterial activity against Micrococcus luteus ATCC 10240 assessed as very unclear inhibition zone after 21 hrs by Kirby-Bauer agar diffusion assay. The class given is functional. The method, boiled down:
as §1

Experiment [13] deals with Escherichia coli. In words: Antibacterial activity against Escherichia coli DC2 assessed as unclear inhibition zone after 21 hrs by Kirby-Bauer agar diffusion assay. Type of experiment: functional. The method in brief: as §1
Experiment [14] deals with Mycolicibacterium vaccae. In words: Antibacterial activity against Mycobacterium vaccae IMET 10670 assessed as very unclear inhibition zone after 44 hrs by Kirby-Bauer agar diffusion assay. The class given is functional. The method in brief: as §2
Experiment [15] concerns Bacillus spizizenii. Nature of the experiment: Antibacterial activity against Bacillus subtilis ATCC 6633 at 1.66 microg/ml after 21 hrs by Kirby-Bauer agar diffusion assay. Type of experiment: functional. The conditions noted are these: ATCC 6633, 21 h, read-out: DIZ.
The test system of experiment [16] is Pseudomonas aeruginosa. In words: microbe, parasite or virus in culture. The conditions noted are these: K799/61, 21 h, read-out: DIZ.

For the molecule `O=C(NOCc1ccccc1)c1ccccc1`, the MIC in experiment [1] was over 100 µM; in experiment [2], 48.5 µM (≈ 11 µg/mL).

As for `O=C(NOCc1ccccc1)c1ccc([N+](=O)[O-])cc1`, the MIC in experiment [1] was 90.4 µM (≈ 24.6 µg/mL); in [2], 13.6 µM (≈ 3.7 µg/mL).

For `O=C(NO)c1ccc([N+](=O)[O-])cc1`, the MIC came out at 7.79 µM (≈ 1.42 µg/mL) in experiment [1] and 0.71 µM (≈ 0.129 µg/mL) in experiment [2]. In addition, the “diameter of the inhibition zone (DIZ)” value was 0 mm in the experiment with Bacillus spizizenii [3]; 0 mm in the experiment on Staphylococcus aureus; 0 mm with Micrococcus luteus [4]; 30 mm in the experiment with Mycolicibacterium vaccae [5]; 33 mm in the experiment on Mycolicibacterium vaccae [6]; 13 mm in the experiment with Pseudomonas aeruginosa [7]. Moreover, the “diameter of the inhibition zone (DIZ)” value in the experiment with Pseudomonas aeruginosa [8] and in the experiment on Escherichia coli [9] was 0 mm throughout.

Regarding `O=C(NOCc1ccccc1)c1ccc(Cl)cc1`, the MIC in [1] came to 47.3 µM (≈ 12.4 µg/mL); in [2], 15.5 µM (≈ 4.07 µg/mL). The “diameter of the inhibition zone (DIZ)” value turned out to be 19 mm in the experiment on Bacillus spizizenii [3]; 19 mm with Staphylococcus aureus; 19 mm with Micrococcus luteus [4]; 15 mm with Mycolicibacterium vaccae [5]; 14 mm in the experiment on Pseudomonas aeruginosa [7]; 14 mm in the experiment on Pseudomonas aeruginosa [8]. The “diameter of the inhibition zone (DIZ)” value in the experiment on Escherichia coli [9] was 0 mm.

Take `C=CCONC(=O)c1ccccc1`: the MIC in [1] and in experiment [2] was over 100 µM each time.

Take `CC(C)(C)[Si](C)(C)ONC(=O)c1ccccc1`: the minimum inhibitory concentration (MIC) in experiment [1] was over 50 µM; in experiment [2], 24.3 µM (≈ 6.11 µg/mL). Moreover, the “diameter of the inhibition zone (DIZ)” value with Bacillus spizizenii [3] is on record as 0 mm; in the experiment with Staphylococcus aureus, 0 mm; with Micrococcus luteus [4], 0 mm; with Mycolicibacterium vaccae [5] it was 26 mm; with Pseudomonas aeruginosa [10] it was 18 mm; in the experiment with Pseudomonas aeruginosa [7] it was 14 mm. For the same molecule, the “diameter of the inhibition zone (DIZ)” value with Pseudomonas aeruginosa [8] and in the experiment with Escherichia coli [9] was 0 mm in each case.

For the molecule `C=CCONC(=O)c1ccc([N+](=O)[O-])cc1`, the MIC is over 100 µM in experiment [1] and 37.6 µM (≈ 8.36 µg/mL) in experiment [2].

Turning to `O=C(NOCc1ccccc1)c1ccc(F)cc1`, the figures for the minimum inhibitory concentration (MIC) in experiment [1] and in experiment [2] were over 100 µM and 42.3 µM (≈ 10.4 µg/mL), respectively.

With `CCOc1ccc(C(=O)NOCc2ccccc2)cc1`, the values for the MIC in [1] and in [2] were over 100 µM and 47.3 µM (≈ 12.8 µg/mL), respectively.

Consider `O=C(NO)c1ccc(F)cc1`, for which the minimum inhibitory concentration (MIC) in [1] and in experiment [2] was over 100 µM each time.

`CCOc1ccc(C(=O)NO)cc1`: the values for the MIC in [1] and in experiment [2] were 48.1 µM (≈ 8.71 µg/mL) and over 100 µM, respectively. Also, the “diameter of the inhibition zone (DIZ)” value in the experiment with Bacillus spizizenii [3] is 20 mm; in the experiment with Staphylococcus aureus it was 17 mm; in the experiment on Micrococcus luteus [4] it was 0 mm; in the experiment on Mycolicibacterium vaccae [5], 0 mm; in the experiment on Pseudomonas aeruginosa [7], 0 mm; in the experiment with Pseudomonas aeruginosa [11], 14 mm. In addition, the “diameter of the inhibition zone (DIZ)” value in the experiment on Escherichia coli [9] amounted to 0 mm.

`O=C(NOCc1ccccc1)c1cc([N+](=O)[O-])cc(C(F)(F)F)c1`: the MIC is over 100 µM in experiment [1] and 10.7 µM (≈ 3.62 µg/mL) in experiment [2]. In addition, the “diameter of the inhibition zone (DIZ)” value with Bacillus spizizenii [3] was 16 mm; with Staphylococcus aureus it was 20 mm; with Micrococcus luteus [4], 14 mm; in the experiment with Micrococcus luteus [12], 20 mm; with Mycolicibacterium vaccae [5], 45 mm; in the experiment on Pseudomonas aeruginosa [7], 0 mm. For the same molecule, the “diameter of the inhibition zone (DIZ)” value in the experiment on Pseudomonas aeruginosa [8] and with Escherichia coli [9] was 0 mm each time.

Regarding `C=CCONC(=O)c1cc([N+](=O)[O-])cc(C(F)(F)F)c1`, the minimum inhibitory concentration (MIC) in experiment [1] was over 100 µM; in experiment [2], 43.2 µM (≈ 12.5 µg/mL).

In the case of `CC(C)(C)[Si](C)(C)ONC(=O)c1cc([N+](=O)[O-])cc(C(F)(F)F)c1`, the MIC in experiment [1] and in [2] was over 100 µM in each case. Further, the “diameter of the inhibition zone (DIZ)” value in the experiment with Bacillus spizizenii [3] came out at 20 mm; with Staphylococcus aureus, 0 mm; with Micrococcus luteus [4], 0 mm; in the experiment on Mycolicibacterium vaccae [5], 14 mm; in the experiment with Pseudomonas aeruginosa [7], 0 mm; in the experiment with Pseudomonas aeruginosa [8], 0 mm. Moreover, the “diameter of the inhibition zone (DIZ)” value in the experiment on Escherichia coli [13] amounted to 17 mm.

Consider `COC(=O)c1cc([N+](=O)[O-])cc(C(F)(F)F)c1`, for which the MIC in experiment [1] is over 100 µM; in experiment [2], 30 µM (≈ 7.46 µg/mL).

For the molecule `O=C(NO)c1cc([N+](=O)[O-])cc(C(F)(F)F)c1`, the minimal inhibitory concentration (MIC) was 19.5 µM (≈ 4.87 µg/mL) in experiment [1] and over 100 µM in experiment [2].

Take `O=C(NOCc1ccccc1)c1cc(Br)cc(C(F)(F)F)c1`: the minimum inhibitory concentration (MIC) in experiment [1] was over 100 µM; in [2], 80.5 µM (≈ 30.1 µg/mL). The “diameter of the inhibition zone (DIZ)” value with Bacillus spizizenii [3] was 17.5 mm; in the experiment on Staphylococcus aureus, 20 mm; in the experiment with Micrococcus luteus [4] it was 16 mm; in the experiment on Mycolicibacterium vaccae [5], 26 mm; in the experiment on Mycolicibacterium vaccae [6], 32 mm; in the experiment on Pseudomonas aeruginosa [7], 0 mm. Moreover, the results for the “diameter of the inhibition zone (DIZ)” value in the experiment on Pseudomonas aeruginosa [8] and in the experiment with Escherichia coli [9] were 0 mm and 10 mm, respectively.

On to `O=C(CC(=O)OCc1ccccc1)NOCc1ccccc1`, for which the MIC amounted to 86.6 µM (≈ 25.9 µg/mL) in experiment [1] and 27.1 µM (≈ 8.11 µg/mL) in experiment [2].

In the case of `CC(C)(C)[Si](C)(C)ONC(=O)CC(=O)OCc1ccc([N+](=O)[O-])cc1`, the minimal inhibitory concentration (MIC) in [1] was over 100 µM; in experiment [2] it was 3.04 µM (≈ 1.12 µg/mL).

On to `C=CCONC(=O)CC(=O)OCc1ccc([N+](=O)[O-])cc1`, for which the minimum inhibitory concentration (MIC) amounted to 98.7 µM (≈ 29 µg/mL) in experiment [1] and 98.6 µM (≈ 29 µg/mL) in experiment [2].

On to `O=C(CC(=O)OCc1ccc([N+](=O)[O-])cc1)NO`, for which the minimal inhibitory concentration (MIC) in experiment [1] and in experiment [2] was over 100 µM throughout.

For `O=C(NO)c1ccc(Cl)cc1`, the MIC in [1] and in [2] was over 100 µM each time. Moreover, the “diameter of the inhibition zone (DIZ)” value amounted to 0 mm in the experiment with Bacillus spizizenii [3]; 0 mm in the experiment on Staphylococcus aureus; 0 mm in the experiment with Micrococcus luteus [4]; 15.5 mm in the experiment with Mycolicibacterium vaccae [14]; 0 mm in the experiment on Pseudomonas aeruginosa [7]; 18 mm with Pseudomonas aeruginosa [11]. Also, in the experiment on Escherichia coli [9], the “diameter of the inhibition zone (DIZ)” value came to 16 mm.

On to `O=C(O)c1cn(C2CC2)c2cc(N3CCNCC3)c(F)cc2c1=O` [CIPROFLOXACIN], for which the zone of inhibition at 1.66 µg/mL with Bacillus spizizenii [15] came out at 19 mm; in the experiment on Pseudomonas aeruginosa [16] it was 26 mm. Also, the “diameter of the inhibition zone (DIZ)” value in the experiment with Staphylococcus aureus is on record as 18 mm; in the experiment on Micrococcus luteus [4], 0 mm; in the experiment on Mycolicibacterium vaccae [5], 20 mm; in the experiment with Pseudomonas aeruginosa [7] it was 23 mm; in the experiment with Pseudomonas aeruginosa [8], 19 mm.

For the molecule `CO[C@H]1/C=C/O[C@@]2(C)Oc3c(C)c(O)c4c(O)c(c(/C=N/N5CCN(C)CC5)c(O)c4c3C2=O)NC(=O)/C(C)=C\C=C\[C@H](C)[C@H](O)[C@@H](C)[C@@H](O)[C@@H](C)[C@H](OC(C)=O)[C@@H]1C` [RIFAMPIN], the minimum inhibitory concentration (MIC) is 0.03 µM (≈ 0.0247 µg/mL) in experiment [1] and under 0.016 µM in [2].
